# Calls of active or inactive are those of the source.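 How the source made its calls: active means compounds cutting labeled HDL uptake fluorescence whose fitted AC50 is within ten times their top tested dose; inconclusive means flat fit with 30 to 70% inhibition, or poor fit; inactive means the rest.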
# Target: Scavenger receptor class B member 1 (Mus musculus) (UniProt Q61009)
# Assay: inhibitors of SR-BI-mediated DiI-HDL uptake, dose response, ldlA[mSR-BI] CHO cells, fluorescence, dry powder, set 6 (AID 588828)
# Settings: 3 h; for activity change, negative = inhibition: at 35 µM (top of the series)
# Summary of the method: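 System: CHO ldlA cells overexpressing mSR-BI scavenger receptor. Reagent: DiI-HDL, 10 µg/mL. Dosing: compound concentration series. Times: overnight cell attachment, then 3 h compound and DiI-HDL exposure at 37 °C. Signal: fluorescence, bottom read, excitation 550 nm, emission 595 nm.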
# Scavenger receptor class B member 1 (Mus musculus), sequence (Q61009 whole entry, looked up): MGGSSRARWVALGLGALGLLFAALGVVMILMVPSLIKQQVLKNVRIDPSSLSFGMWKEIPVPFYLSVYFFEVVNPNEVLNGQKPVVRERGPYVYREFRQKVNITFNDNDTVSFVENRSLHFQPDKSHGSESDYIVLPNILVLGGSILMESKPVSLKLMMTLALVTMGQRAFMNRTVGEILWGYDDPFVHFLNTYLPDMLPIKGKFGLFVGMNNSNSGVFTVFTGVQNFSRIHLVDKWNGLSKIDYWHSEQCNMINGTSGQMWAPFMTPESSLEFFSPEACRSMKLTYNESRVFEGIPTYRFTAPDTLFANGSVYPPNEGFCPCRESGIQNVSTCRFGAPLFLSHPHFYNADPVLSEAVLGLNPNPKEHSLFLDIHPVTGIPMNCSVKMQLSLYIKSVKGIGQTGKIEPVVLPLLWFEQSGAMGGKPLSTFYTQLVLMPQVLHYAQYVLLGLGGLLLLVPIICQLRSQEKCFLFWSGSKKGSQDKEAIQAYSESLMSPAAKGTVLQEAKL
Structure (SMILES),AC50,"activity change, negative = inhibition"
C[C@@H]1CN([C@H](C)CO)C(=O)c2cc(NC(=O)Cc3cn(C)c4ccccc34)ccc2O[C@H]1CN(C)S(=O)(=O)c1ccc(Cl)cc1,43.8 nM,–
CCC(=O)N1CC(C)(C)c2cc(-c3csc(NC(=O)c4cc(OC)cc(OC)c4)n3)ccc21,14.2 nM,–
CCCCCCC1CCC/C1=N\NC(N)=S (stereo unspecified),18.7 nM,–
CCNC(=O)N1CCc2cc(-c3csc(NC(=O)c4cc(OC)cc(OC)c4)n3)ccc21,0.927 nM,–
CCC(=O)N1CCc2cc(-c3csc(NC(=O)c4cccc(OC)c4)n3)ccc21,92.6 nM,–
CC(=O)N1CCc2cc(-c3nc(NC(=O)c4cccc(OC(F)(F)F)c4)sc3C)ccc21,614 nM,–
COc1c(NC(=O)C(=O)c2ccc(OCCN3CCOCC3)c3ccccc23)cc(C(C)(C)C)cc1NS(C)(=O)=O,–,inactive
CC(C)(Sc1cc(C(C)(C)C)c(O)c(C(C)(C)C)c1)Sc1cc(C(C)(C)C)c(O)c(C(C)(C)C)c1,–,inactive
COc1ccc(-c2cc(CC(=O)N(C3CCCCC3)C(C)C(=O)NC3CCCC3)no2)cc1OC (stereo unspecified),3.19 nM,–
COc1cc(OC)cc(C(=O)Nc2nc(-c3ccc4c(c3)CCN4C(=O)OC(C)(C)C)cs2)c1,6.89 nM,–
COc1cc(OC)cc(C(=O)Nc2nc(-c3ccc4c(c3)CCN4C(=O)CN(C)C)cs2)c1,6.3 nM,–
C[C@@H]1CN([C@@H](C)CO)C(=O)Cc2cc(NC(=O)Nc3ccc(C(F)(F)F)cc3)ccc2O[C@@H]1CN(C)S(=O)(=O)c1ccc(Cl)cc1,> 22000 nM (inactive),–
Cc1ccc2oc(-c3cccc(NC(=O)c4cc(-n5cnnc5)ccc4Cl)c3)nc2c1,568 nM,–
C[C@H](C(=O)NC1CCCC1)N(C(=O)Cn1nnc(-c2ccc3c(c2)OCO3)n1)C1CCCCC1,1.22 nM,–
COCC(=O)N1CCc2cc(-c3csc(NC(=O)c4cc(OC)cc(OC)c4)n3)ccc21,3.66 nM,–
CCC(=O)N1CCc2cc(-c3csc(NC(=O)c4ccc(F)c(OC)c4)n3)ccc21,287 nM,–

# Reference: PubChem BioAssay AID588828 (Broad Institute, 2011)
